GSH fluor = compound fluoresces at 488/530 nm on GSH beads | fluorescence (KMESF) at 10 µM | AID 1776 | 0.25% of 190,000 active | GSH beads flow cytometry, compound fluorescence 488/530 nm; hits give high values; in the data active = fluorescence above about 89;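 note: glutathione beads carrying GST-tagged Bcl family fusion proteins plus one bare bead set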
ABCG2 block = human ABCG2 inhibition, ABCB1 as counter-screen. Q9UNQ0. IgMXP3 cells, JC-1 efflux, flow cytometry. inhibition, % at 6.6 µM. 0.1% of 190,000 active;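 active = inhibition above 80%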
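Measure – % inhibition of efflux relative to nicardipine and DMSO · Test system – ABCG2 IgMXP3 and barcoded ABCB1 CCRF-Adr cell mix · Control set – nicardipine as high control, DMSO as low control · Compound – one concentration, 6.6 µM final · Signal – flow cytometry of retained JC-1 fluorescence · Timing – 10 min exposure at 25 °C with rotation, no wash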
PKD1 inh = blocks activity of human protein kinase D1; Q15139; PKD1 kinase fluorescence polarization assay; inhibition, % (concentration not given with the values); 0.056% of 200,000 active; AID 797
ABCB1 inh = blocks JC-1 efflux by human ABCB1 transporter. 0.067% of 190,000 active. inhibition, % at 6.6 µM. CCRF-Adr cells, flow cytometry; in the data active = inhibition above about 40%;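 note: higher value means more JC-1 retained so stronger ABCB1 efflux block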
Avidin fluor = compound fluoresces at 488/530 nm on avidin beads | compound fluorescence 488/530 nm, flow cytometry; hits give high values | fluorescence (KMESF) at 10 µM | 0.38% of 220,000 active; in the data active = fluorescence above about 47
Lmaj promast = Leishmania major promastigote growth inhibition; 9% of 200,000 active; AID 1063; Leishmania major promastigotes, resazurin fluorescence viability; inhibition, % at 10 µM;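 note: promastigotes grown with compound for 44 hours at 28 °C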
Of the large screens only hits and unclear results are named; the others gave an inactive call. Many of the other results were omitted from the sample, so hits are more common in it than they were. Cut-off read from the data, not from the text of the source, unless noted: active = inhibition above about 50%; inactive = the rest.

CCOC(=O)C(O)(c1ccc(N(C)C(=O)COc2ccccc2)cc1)C(F)(F)F (configuration not stated)	none (no result: GSH fluor, ABCG2 block, ABCB1 inh, Avidin fluor)
CCOC(=O)C(O)(c1ccc(N(CC)S(=O)(=O)c2ccc(C)cc2)cc1)C(F)(F)F (configuration not stated)	Lmaj promast 93
CCOC(=O)c1ccc2c(c1)n(Cc1ccccc1)c(C)[n+]2CC	none
CCOC(=O)C(O)(c1ccc(N(C)C(=O)c2ccc(Cl)c(Cl)c2)cc1)C(F)(F)F (configuration not stated)	Lmaj promast 97
CC/C(CC(c1ccccc1)c1c(O)c2ccccc2oc1=O)=N\NC(N)=S (configuration not stated)	none
O=C1C(=O)c2cccc3cccc1c23	none
COC(=O)C(O)(c1ccc(N(C)C(=O)c2cccs2)cc1)C(F)(F)F (configuration not stated)	Lmaj promast 97
CCOC(=O)N(C)c1ccc(C(O)(C(=O)OC)C(F)(F)F)cc1 (configuration not stated)	Lmaj promast 93
Cc1nonc1OCCNCCNc1ccc([N+](=O)[O-])c2cccnc12	none
O=C(c1ccccc1)C(CN1CCCC1)c1ccccc1 (configuration not stated)	Lmaj promast 100 (no result: ABCB1 inh)
CCOC(=O)C(O)(c1ccc(N(CC)C(=O)COc2ccccc2)cc1)C(F)(F)F (configuration not stated)	Lmaj promast 65
COC(=O)C(O)(c1ccc(N(C)C(=O)c2ccc(Cl)c(Cl)c2)cc1)C(F)(F)F (configuration not stated)	Lmaj promast 64
COc1ccccc1CCNC1CCC(C(C)(C)C)CC1 (configuration not stated)	Lmaj promast 100
Cc1ccccc1-n1c(-c2ccco2)nc2ccccc2c1=O	none
COc1ccc(Cl)cc1C(=O)C1CCCN(Cc2cnc(C)s2)C1 (configuration not stated)	Lmaj promast 78
Cc1ccc(O)c(C(=O)c2cc(C(=O)NCCC(C)C)c(=O)n(CCC(C)C)c2)c1	Lmaj promast 82
COc1ccc(F)cc1C(=O)C1CCCN(Cc2cnc(C)s2)C1 (configuration not stated)	none
CSc1ccc(CNC(C)C(O)c2ccccc2)cc1 (configuration not stated)	Lmaj promast 84
O=C1C(=O)c2ccccc2-c2ccccc21	Lmaj promast 100
CCOC(=O)C(O)(c1ccc(NC(=O)c2ccc(Cl)c(Cl)c2)cc1)C(F)(F)F (configuration not stated)	none (no result: GSH fluor, ABCG2 block, PKD1 inh, ABCB1 inh, Lmaj promast)
Cc1ccc(NC(=S)NCCc2cnc[nH]2)cc1C	none
COc1ccc(C2SCC(=O)Nc3c2c(C)nn3C2CCOC(C)(C)C2)cc1OC (configuration not stated)	none
CCOc1ccc(N=C2SCCCN2C)cc1	none
CC1=NOC2(C)Nc3ncnn3C(c3ccccc3)C12 (configuration not stated)	none
COc1cc2[nH]c(=O)n(-c3ccc(C)cc3)c(=O)c2cc1OC	none
CCN(c1ccc(C(O)(C(=O)OC)C(F)(F)F)cc1)S(=O)(=O)c1ccc(C)cc1 (configuration not stated)	Lmaj promast 89
O=C(c1cc(C(=O)NCc2ccc(Cl)cc2)c(=O)n(Cc2ccc(Cl)cc2)c1)c1cc(F)ccc1O	none
COc1c(C)cc(C(=O)C2CCCN(Cc3cnc(C)s3)C2)cc1C (configuration not stated)	Lmaj promast 70
Cc1ccccc1NC(=O)NCCN1CC1	none (no result: GSH fluor, ABCG2 block, PKD1 inh, ABCB1 inh, Lmaj promast)
COC(=O)C(O)(c1ccc(N(C)C)cc1)C(F)(F)F (configuration not stated)	none
COc1c(C)cc(C(=O)C2CCCN(Cc3ccccn3)C2)cc1C (configuration not stated)	Lmaj promast 100
CCCCn1c(=O)c(C(=O)Nc2nnc(C(C)C)s2)c(O)c2ccccc21	none
COc1ccc(C2SCC(=O)Nc3c2c(C)nn3-c2ccccc2)cc1OC (configuration not stated)	Lmaj promast 62
COC(=O)C(O)(c1ccc(N(C)S(=O)(=O)c2ccccc2)cc1)C(F)(F)F (configuration not stated)	Lmaj promast 100

Screening results from PubChem.
